According to ChEMBL document CHEMBL1914406, “Inhibitory effect of novel 5-O-acyl juglones on mammalian DNA polymerase activity, cancer cell growth and inflammatory response” (Bioorg Med Chem, 2011):
Activity calls are given as the source filed them. No cut-off for these calls is given here.

Legend:
[1] = system: RAW264.7; assay: Antiinflammatory activity in mouse RAW264.7 cells assessed as inhibition of LPS-induced TNFalpha secretion at 5 uM treated 30 mins before LPS challenge measured after 24 hrs by ELISA; format: functional, cell-based
Summary of the method: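 RAW264.7 cells in MEM with 4.5 g/L glucose, 10% FCS, 5 mM L-glutamine, at 37 °C in 5% CO2. Seeded at 5 × 10⁴ cells/well and grown 24 h. Compound (final 1 and 5 µM) given 30 min before 100 ng/mL LPS. After 24 h, TNF-α in the medium measured by ELISA, relative to the no-compound value (100%). Mean ± SE, n = 4.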

[2] = system: HCT-116; assay: Cytotoxicity against human HCT116 cells by WST-1 assay relative to camptothecin; format: functional, cell-based

Row | SMILES | Activity [1] | Activity [2]
1 | CCCCCCCCCCCC(=O)Oc1cccc2c1C(=O)C=CC2=O | Active | 
2 | CCCCCCCC/C=C\CCCCCCCC(=O)Oc1cccc2c1C(=O)C=CC2=O |  | Active
